Test results: ChEMBL document CHEMBL2434904, “Novel N-methylsulfonamide and retro-N-methylsulfonamide derivatives as 17β-hydroxysteroid dehydrogenase type 2 (17β-HSD2) inhibitors with good ADME-related physicochemical parameters” (Eur J Med Chem, 2013)

Experiments:
[1] = biological target: T1, 17-beta-hydroxysteroid dehydrogenase type 1 (Homo sapiens) (UniProt P14061); test: Inhibition of human placenta 17beta-HSD1 cytosolic fraction using unlabeled, [2,4,6,7-3H]-estrone as substrate at 1 uM after 10 mins by HPLC analysis in presence of NADH relative to control
T1 sequence (whole entry): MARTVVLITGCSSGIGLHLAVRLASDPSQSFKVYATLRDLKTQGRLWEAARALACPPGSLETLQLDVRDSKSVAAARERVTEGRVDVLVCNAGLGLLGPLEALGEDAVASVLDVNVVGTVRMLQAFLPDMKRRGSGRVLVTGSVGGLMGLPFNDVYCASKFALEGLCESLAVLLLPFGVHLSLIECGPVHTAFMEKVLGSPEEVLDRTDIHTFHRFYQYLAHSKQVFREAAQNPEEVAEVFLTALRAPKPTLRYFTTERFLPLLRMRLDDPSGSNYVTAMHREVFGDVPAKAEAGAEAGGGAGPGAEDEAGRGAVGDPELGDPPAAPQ

[2] = biological target: T2, 17-beta-hydroxysteroid dehydrogenase type 2 (Homo sapiens) (UniProt P37059); test: Inhibition of human placenta 17beta-HSD2 microsomal fraction using unlabeled, [2,4,6,7-3H]-estradiol as substrate at 1 uM after 20 mins by HPLC analysis in presence of NAD+ relative to control
T2 sequence (whole entry): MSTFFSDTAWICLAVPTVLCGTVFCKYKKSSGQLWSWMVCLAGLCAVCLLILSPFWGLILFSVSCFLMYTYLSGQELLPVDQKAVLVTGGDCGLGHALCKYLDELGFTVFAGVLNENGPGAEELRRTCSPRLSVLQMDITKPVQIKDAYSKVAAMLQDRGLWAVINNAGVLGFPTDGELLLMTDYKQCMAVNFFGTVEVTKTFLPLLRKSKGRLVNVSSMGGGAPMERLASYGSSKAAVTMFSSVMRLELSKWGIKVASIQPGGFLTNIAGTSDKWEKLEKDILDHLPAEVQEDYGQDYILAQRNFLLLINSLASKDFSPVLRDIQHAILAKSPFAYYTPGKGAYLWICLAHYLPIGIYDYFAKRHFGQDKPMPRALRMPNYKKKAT
How it was run: (§1)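 17β-HSD2 came from the human placental microsomal pellet after fractional centrifugation at 1000, 10,000 and 150,000 g. It was incubated at 37 °C with NAD⁺ and inhibitor in 50 mM phosphate buffer with 20% glycerol, 1 mM EDTA and 1% DMSO final. Unlabeled plus [³H]-E2 (500 nM final) was added, and the reaction was stopped with HgCl₂ after 20 min. After ether extraction, radio-flow detection gave % conversion = E1/(E1+E2). At least three independent experiments were run.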

[3] = Partition coefficient, log P of the compound; format: physicochemical; details: octanol/water
How it was run: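 Experimental log P was measured on a SiriusT3 instrument. Calculated log P came from the GALAS method, which predicts from structurally similar molecules with known experimental data.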

[4] = biological target: T3, 17-beta-hydroxysteroid dehydrogenase type 1 (Homo sapiens, UniProt P14061); test: Inhibition of human placenta 17beta-HSD1 cytosolic fraction using unlabeled, [2,4,6,7-3H]-estrone as substrate after 10 mins by HPLC analysis in presence of NADH
T3 sequence (P14061 whole entry): T1 sequence (whole entry)

[5] = species on record: Homo sapiens; test: Selectivity factor, ratio of IC50 for human placenta 17beta-HSD1 cytosolic fraction to IC50 for human placenta 17beta-HSD2 microsomal fraction
How it was run: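 Selectivity factor is IC50(17β-HSD1, placental cytosolic, E1/NADH assay) divided by IC50(17β-HSD2, placental microsomal, E2/NAD⁺ assay). Both come from radiolabeled-substrate conversion assays at 37 °C with 500 nM substrate.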

[6] = biological target: T4, 17-beta-hydroxysteroid dehydrogenase type 2 (Homo sapiens, UniProt P37059); test: Inhibition of human placenta 17beta-HSD2 microsomal fraction using unlabeled, [2,4,6,7-3H]-estradiol as substrate after 20 mins by HPLC analysis in presence of NAD+
T4 sequence (P37059 whole entry): T2 sequence (whole entry)
How it was run: as §1

[7] = biological target: T4, 17-beta-hydroxysteroid dehydrogenase type 2; test: Inhibition of 17beta-HSD2 (unknown origin)

| inhibition [1] [%] | inhibition [2] [%] | logP [3] | IC50 [4] [nM] | Ratio IC50 [5] | IC50 [6] [nM] | IC50 [7] [nM] | SMILES |
| --- | --- | --- | --- | --- | --- | --- | --- |
| 68 | 88 | 4.08 | 427 | 3 | 159 | – | CN(c1cccc(-c2cccc(O)c2)c1)S(=O)(=O)c1cccc(O)c1 |
| 3 | – | – | – | – | – | – | COc1ccc(-c2cccc(C(=O)N(C)Cc3cccc(OC)c3)c2)cc1 |
| 22 | 66 | 3.72 | 3280 | 6 | 511 | – | CN(c1ccc(-c2cccc(O)c2)cc1)S(=O)(=O)c1cccc(O)c1 |
| – | – | – | > 60000 | > 115 | – | – | COc1cccc(-c2cccc(C(=O)N(C)c3cccc(OC)c3)c2)c1 |
| 42 | 68 | 4.34 | 1310 | 2 | 540 | – | CN(c1cccc(O)c1)S(=O)(=O)c1cccc(-c2cccc(O)c2)c1 |
| – | – | – | – | – | – | 420 | CN1C(=O)C[C@@H](c2ccccc2F)[C@@H]1[C@@H](O)c1cccc(-c2ccccc2)c1 |
| – | – | – | – | – | – | 1020 | CN1C(=O)C[C@@H](c2ccccc2F)[C@@H]1[C@@H](O)c1ccc(-c2ccccc2)cc1 |
